# Test system: HEK-293T
# Assay: Multiplex assay against HEK293T;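 for Population Tubulin-Different-Phenotype (%): share of the cells with healthy nuclei that show this phenotype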
# Type: toxicity, cell-based
# Conditions: human
# In short: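 Live cells were stained at seeding with Hoechst33342, BioTracker Green Microtubule Cytoskeleton Dye, MitoTracker Red and Annexin V Alexa Fluor 680. Following compound addition, they were imaged on a CQ1 microscope at 37°C and 5% CO2 and gated by CellPathfinder machine learning into Hoechst high-intensity objects or normal cells, with normal cells split into healthy, pyknosed or fragmented nuclei and pyknosed cells into mitotic or apoptotic. Tubulin, mitochondrial-mass and membrane-permeability phenotypes are per cents of healthy-nucleus cells.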
# [1] = 12 h, 1 µM, compound concentration 1 uM, replicate 1
# [2] = 12 h, 1 µM, compound concentration 1 uM, replicate 2
# [3] = 12 h, 10 µM, compound concentration 10 uM, replicate 1
# [4] = 12 h, 10 µM, compound concentration 10 uM, replicate 2
# [5] = 24 h, 1 µM, compound concentration 1 uM, replicate 1
# [6] = 24 h, 1 µM, compound concentration 1 uM, replicate 2
# [7] = 24 h, 10 µM, compound concentration 10 uM, replicate 1
# [8] = 24 h, 10 µM, compound concentration 10 uM, replicate 2
# [9] = 48 h, 1 µM, compound concentration 1 uM, replicate 1
# [10] = 48 h, 1 µM, compound concentration 1 uM, replicate 2
# [11] = 48 h, 10 µM, compound concentration 10 uM, replicate 1
# [12] = 48 h, 10 µM, compound concentration 10 uM, replicate 2
structure (smiles),measurement,setting,value
CCN1CCN(c2ccc(Nc3cc(N(C)C(=O)Nc4c(Cl)c(OC)cc(OC)c4Cl)ncn3)cc2)CC1 [INFIGRATINIB],Population Apoptotic (%),[1],26%
same,Population Fragmented Nuclei (%),[1],18%
same,Population Healthy Nuclei (%),[1],37%
same,Population Hoechst High Intensity Objects (%),[1],19%
same,Population Membrane Permeable-Phenotype (%),[1],18%
same,Population Mitochondria Different-Phenotype (%),[1],14%
same,Population Mitotic Cells (%),[1],73%
same,Population Normal (%),[1],80%
same,Population Pyknosed Nuclei (%),[1],44%
same,Population Tubulin-Different-Phenotype (%),[1],52%
same,Total Cell Count,[1],470
same,Population Apoptotic (%),[2],14%
same,Population Fragmented Nuclei (%),[2],4%
same,Population Healthy Nuclei (%),[2],84%
same,Population Hoechst High Intensity Objects (%),[2],3%
same,Population Membrane Permeable-Phenotype (%),[2],6%
same,Population Mitochondria Different-Phenotype (%),[2],27%
same,Population Mitotic Cells (%),[2],85%
same,Population Normal (%),[2],96%
same,Population Pyknosed Nuclei (%),[2],11%
same,Population Tubulin-Different-Phenotype (%),[2],81%
same,Total Cell Count,[2],1084
same,Population Apoptotic (%),[3],18%
same,Population Fragmented Nuclei (%),[3],19%
same,Population Healthy Nuclei (%),[3],56%
same,Population Hoechst High Intensity Objects (%),[3],14%
same,Population Membrane Permeable-Phenotype (%),[3],7%
same,Population Mitochondria Different-Phenotype (%),[3],10%
same,Population Mitotic Cells (%),[3],81%
same,Population Normal (%),[3],85%
same,Population Pyknosed Nuclei (%),[3],23%
same,Population Tubulin-Different-Phenotype (%),[3],13%
same,Total Cell Count,[3],527
same,Population Apoptotic (%),[4],9%
same,Population Fragmented Nuclei (%),[4],7%
same,Population Healthy Nuclei (%),[4],87%
same,Population Hoechst High Intensity Objects (%),[4],2%
same,Population Membrane Permeable-Phenotype (%),[4],5%
same,Population Mitochondria Different-Phenotype (%),[4],11%
same,Population Mitotic Cells (%),[4],90%
same,Population Normal (%),[4],97%
same,Population Pyknosed Nuclei (%),[4],5%
same,Population Tubulin-Different-Phenotype (%),[4],24%
same,Total Cell Count,[4],1732
same,Population Apoptotic (%),[5],37%
same,Population Fragmented Nuclei (%),[5],16%
same,Population Healthy Nuclei (%),[5],60%
same,Population Hoechst High Intensity Objects (%),[5],19%
same,Population Membrane Permeable-Phenotype (%),[5],10%
same,Population Mitochondria Different-Phenotype (%),[5],31%
same,Population Mitotic Cells (%),[5],62%
same,Population Normal (%),[5],80%
same,Population Pyknosed Nuclei (%),[5],23%
same,Population Tubulin-Different-Phenotype (%),[5],78%
same,Total Cell Count,[5],436
same,Population Apoptotic (%),[6],6%
same,Population Fragmented Nuclei (%),[6],7%
same,Population Healthy Nuclei (%),[6],82%
same,Population Hoechst High Intensity Objects (%),[6],5%
same,Population Membrane Permeable-Phenotype (%),[6],9%
same,Population Mitochondria Different-Phenotype (%),[6],20%
same,Population Mitotic Cells (%),[6],93%
same,Population Normal (%),[6],94%
same,Population Pyknosed Nuclei (%),[6],9%
same,Population Tubulin-Different-Phenotype (%),[6],87%
same,Total Cell Count,[6],1343
same,Population Apoptotic (%),[7],19%
same,Population Fragmented Nuclei (%),[7],13%
same,Population Healthy Nuclei (%),[7],76%
same,Population Hoechst High Intensity Objects (%),[7],10%
same,Population Membrane Permeable-Phenotype (%),[7],15%
same,Population Mitochondria Different-Phenotype (%),[7],4%
same,Population Mitotic Cells (%),[7],80%
same,Population Normal (%),[7],89%
same,Population Pyknosed Nuclei (%),[7],9%
same,Population Tubulin-Different-Phenotype (%),[7],24%
same,Total Cell Count,[7],608
same,Population Apoptotic (%),[8],10%
same,Population Fragmented Nuclei (%),[8],23%
same,Population Healthy Nuclei (%),[8],74%
same,Population Hoechst High Intensity Objects (%),[8],4%
same,Population Membrane Permeable-Phenotype (%),[8],11%
same,Population Mitochondria Different-Phenotype (%),[8],2%
same,Population Mitotic Cells (%),[8],90%
same,Population Normal (%),[8],95%
same,Population Pyknosed Nuclei (%),[8],2%
same,Population Tubulin-Different-Phenotype (%),[8],26%
same,Total Cell Count,[8],3002
Cl.O=c1c2cccn2c2ccccc2n1CCCN1CCC(c2ccc(Cl)cc2)CC1,Population Apoptotic (%),[1],57%
same,Population Fragmented Nuclei (%),[1],7%
same,Population Healthy Nuclei (%),[1],47%
same,Population Hoechst High Intensity Objects (%),[1],10%
same,Population Membrane Permeable-Phenotype (%),[1],0%
same,Population Mitochondria Different-Phenotype (%),[1],95%
same,Population Mitotic Cells (%),[1],42%
same,Population Normal (%),[1],89%
same,Population Pyknosed Nuclei (%),[1],44%
same,Population Tubulin-Different-Phenotype (%),[1],80%
same,Total Cell Count,[1],267
same,Population Apoptotic (%),[2],30%
same,Population Fragmented Nuclei (%),[2],5%
same,Population Healthy Nuclei (%),[2],38%
same,Population Hoechst High Intensity Objects (%),[2],5%
same,Population Membrane Permeable-Phenotype (%),[2],6%
same,Population Mitochondria Different-Phenotype (%),[2],65%
same,Population Mitotic Cells (%),[2],69%
same,Population Normal (%),[2],94%
same,Population Pyknosed Nuclei (%),[2],56%
same,Population Tubulin-Different-Phenotype (%),[2],59%
same,Total Cell Count,[2],238
same,Population Apoptotic (%),[3],86%
same,Population Fragmented Nuclei (%),[3],8%
same,Population Healthy Nuclei (%),[3],34%
same,Population Hoechst High Intensity Objects (%),[3],17%
same,Population Membrane Permeable-Phenotype (%),[3],5%
same,Population Mitochondria Different-Phenotype (%),[3],100%
same,Population Mitotic Cells (%),[3],13%
same,Population Normal (%),[3],82%
same,Population Pyknosed Nuclei (%),[3],57%
same,Population Tubulin-Different-Phenotype (%),[3],94%
same,Total Cell Count,[3],297
same,Population Apoptotic (%),[4],92%
same,Population Fragmented Nuclei (%),[4],7%
same,Population Healthy Nuclei (%),[4],19%
same,Population Hoechst High Intensity Objects (%),[4],9%
same,Population Mitochondria Different-Phenotype (%),[4],91%
same,Population Mitotic Cells (%),[4],7%
same,Population Normal (%),[4],90%
same,Population Pyknosed Nuclei (%),[4],72%
same,Population Tubulin-Different-Phenotype (%),[4],86%
same,Total Cell Count,[4],212
same,Population Apoptotic (%),[5],53%
same,Population Fragmented Nuclei (%),[5],7%
same,Population Healthy Nuclei (%),[5],55%
same,Population Hoechst High Intensity Objects (%),[5],12%
same,Population Membrane Permeable-Phenotype (%),[5],1%
same,Population Mitochondria Different-Phenotype (%),[5],93%
same,Population Mitotic Cells (%),[5],46%
same,Population Normal (%),[5],87%
same,Population Pyknosed Nuclei (%),[5],37%
same,Population Tubulin-Different-Phenotype (%),[5],73%
same,Total Cell Count,[5],278
same,Population Apoptotic (%),[6],38%
same,Population Fragmented Nuclei (%),[6],5%
same,Population Healthy Nuclei (%),[6],56%
same,Population Hoechst High Intensity Objects (%),[6],4%
same,Population Membrane Permeable-Phenotype (%),[6],4%
same,Population Mitochondria Different-Phenotype (%),[6],75%
same,Population Mitotic Cells (%),[6],61%
same,Population Normal (%),[6],95%
same,Population Pyknosed Nuclei (%),[6],38%
same,Population Tubulin-Different-Phenotype (%),[6],65%
same,Total Cell Count,[6],296
same,Population Apoptotic (%),[7],84%
same,Population Fragmented Nuclei (%),[7],13%
same,Population Healthy Nuclei (%),[7],36%
same,Population Hoechst High Intensity Objects (%),[7],27%
same,Population Membrane Permeable-Phenotype (%),[7],6%
same,Population Mitochondria Different-Phenotype (%),[7],100%
same,Population Mitotic Cells (%),[7],15%
same,Population Normal (%),[7],72%
same,Population Pyknosed Nuclei (%),[7],50%
same,Population Tubulin-Different-Phenotype (%),[7],88%
same,Total Cell Count,[7],286
same,Population Apoptotic (%),[8],98%
same,Population Fragmented Nuclei (%),[8],7%
same,Population Healthy Nuclei (%),[8],34%
same,Population Hoechst High Intensity Objects (%),[8],16%
same,Population Membrane Permeable-Phenotype (%),[8],3%
same,Population Mitochondria Different-Phenotype (%),[8],96%
same,Population Mitotic Cells (%),[8],1%
same,Population Normal (%),[8],83%
same,Population Pyknosed Nuclei (%),[8],58%
same,Population Tubulin-Different-Phenotype (%),[8],67%
same,Total Cell Count,[8],206
same,Population Apoptotic (%),[9],43%
same,Population Healthy Nuclei (%),[9],77%
same,Population Hoechst High Intensity Objects (%),[9],7%
same,Population Membrane Permeable-Phenotype (%),[9],2%
same,Population Mitochondria Different-Phenotype (%),[9],63%
same,Population Mitotic Cells (%),[9],56%
same,Population Normal (%),[9],92%
same,Population Pyknosed Nuclei (%),[9],15%
same,Population Tubulin-Different-Phenotype (%),[9],59%
same,Total Cell Count,[9],453
same,Population Apoptotic (%),[10],31%
same,Population Fragmented Nuclei (%),[10],7%
same,Population Healthy Nuclei (%),[10],70%
same,Population Hoechst High Intensity Objects (%),[10],5%
same,Population Membrane Permeable-Phenotype (%),[10],3%
same,Population Mitochondria Different-Phenotype (%),[10],32%
same,Population Mitotic Cells (%),[10],68%
same,Population Normal (%),[10],94%
same,Population Pyknosed Nuclei (%),[10],22%
same,Population Tubulin-Different-Phenotype (%),[10],54%
same,Total Cell Count,[10],461
same,Population Apoptotic (%),[11],82%
same,Population Fragmented Nuclei (%),[11],15%
same,Population Healthy Nuclei (%),[11],35%
same,Population Hoechst High Intensity Objects (%),[11],38%
same,Population Membrane Permeable-Phenotype (%),[11],2%
same,Population Mitochondria Different-Phenotype (%),[11],97%
same,Population Mitotic Cells (%),[11],17%
same,Population Normal (%),[11],61%
same,Population Pyknosed Nuclei (%),[11],48%
same,Population Tubulin-Different-Phenotype (%),[11],79%
same,Total Cell Count,[11],311
same,Population Apoptotic (%),[12],98%
same,Population Fragmented Nuclei (%),[12],13%
same,Population Healthy Nuclei (%),[12],42%
same,Population Hoechst High Intensity Objects (%),[12],30%
same,Population Membrane Permeable-Phenotype (%),[12],3%
same,Population Mitochondria Different-Phenotype (%),[12],98%
same,Population Mitotic Cells (%),[12],1%
same,Population Normal (%),[12],69%
same,Population Pyknosed Nuclei (%),[12],43%
same,Population Tubulin-Different-Phenotype (%),[12],64%
same,Total Cell Count,[12],191
